ChEMBL document CHEMBL1142104, “Anti-HCV bioactivity of pseudoguaianolides from Parthenium hispitum” (J Nat Prod, 2007)

How the values were obtained:
Hepatitis C virus = test: Antiviral activity against HCV in Huh7 cells at 2 uM by subgenomic replicon assay; format: functional, Hepacivirus hominis; conditions: Huh-7
In short: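 Huh-7 replicon cells (luciferase reporter), grown to 85% confluency with >95% viability, seeded at 11 000 cells/well; compound added and incubated 48 h at 37 °C. Plates cooled 30 min to room temperature, luciferase reagent added, luminescence read after 3 min. Inhibition calculated with no-cell wells as low signal and compound-free cells as high signal; duplicate testing.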

[1] = Cytotoxicity against Huh7 replicon cells; format: cell-based; conditions: human, huh-7

## C=C1C(=O)O[C@@H]2[C@H]1CCC(COC(=O)C(C)CC)[C@]1(O)CCC(=O)[C@@]21C (some centres undefined)
Hepatitis C virus
  inhibition at 2 µM: 25%
[1]
  Activity: Not Active

## C=C1C(=O)O[C@@H]2[C@H]1CCC(COC(=O)CC(C)C)[C@]1(O)CCC(=O)[C@@]21C (some centres undefined)
Hepatitis C virus
  inhibition at 2 µM: 63%
[1]
  Activity: Not Active

## C=C1C(=O)O[C@@H]2[C@H]1CC[C@H](COC(=O)CC)[C@]1(O)CCC(=O)[C@@]21C [HISPITOLIDE A]
Hepatitis C virus
  inhibition at 2 µM: 55%
[1]
  Activity: Not Active

## C=C1C(=O)O[C@@H]2[C@H]1CC[C@H](COC(=O)CCC)[C@]1(O)CCC(=O)[C@@]21C [HISPITOLIDE B]
Hepatitis C virus
  inhibition at 2 µM: 90%
[1]
  Activity: Not Active

## C=C1C(=O)O[C@@H]2[C@H]1CC[C@H](COC(=O)/C(C)=C/C)[C@]1(O)CCC(=O)[C@@]21C [HISPITOLIDE C]
Hepatitis C virus
  inhibition at 2 µM: 98%
[1]
  Activity: Not Active

## C=C1C(=O)O[C@@H]2[C@H]1CC[C@H](COC(=O)C=C(C)C)[C@]1(O)CCC(=O)[C@@]21C [HISPITOLIDE D]
Hepatitis C virus
  inhibition at 2 µM: 98%
[1]
  Activity: Not Active

## C=C1C(=O)O[C@@H]2[C@H]1CC[C@H](COC(=O)/C(C)=C\C)[C@]1(O)CCC(=O)[C@@]21C [HISPITOLIDE E]
Hepatitis C virus
  inhibition at 2 µM: 65%
[1]
  Activity: Not Active
